Experimental findings from ChEMBL document CHEMBL2163203, “Conformationally-locked N-glycosides with selective β-glucosidase inhibitory activity: identification of a new non-iminosugar-type pharmacological chaperone for Gaucher disease” (J Med Chem, 2012) are described below.

The term residual activity denotes the activity still measured, relative to the control. A word on the Ki: it is a measure of affinity in units of concentration, obtained from inhibition or displacement. The low end stands for a stronger hold on the target, the high end for a looser hold on the target.

The subject of one experiment is Aspergillus niger. The experiment can be described thus: Inhibition of Aspergillus niger amyloglucosidase at 2 mM after 10 to 30 mins by spectrophotometric analysis. In short, it runs like this: (§1)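 Enzyme added to substrate with or without inhibitor in phosphate buffer (phosphate–citrate for α-/β-mannosidase and amyloglucosidase) at each enzyme's optimal pH; 10–30 min at 37 °C (55 °C amyloglucosidase), aiming at 10–20% conversion. Stopped with 1 M Na₂CO₃, A405; trehalase stopped by heating, GLC-Trinder added, A492. Ki from Lineweaver–Burk and double-reciprocal analysis, substrate near Km.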

The next experiment relates to Prunus dulcis. The experiment can be described thus: Inhibition of almond beta-glucosidase at 2 mM after 10 to 30 mins by spectrophotometric analysis. In short, it runs like this:
as §1

Experiment [1] deals with Beta-galactosidase (Escherichia coli) (UniProt Q8VNN2). In words: Inhibition of Escherichia coli beta galactosidase at 2 mM after 10 to 30 mins by spectrophotometric analysis. In a few lines:
as §1

A further experiment concerns Canavalia ensiformis. In words: Inhibition of jack bean alpha-mannosidase at 2 mM after 10 to 30 mins by spectrophotometric analysis. In short, it runs like this:
as §1

A further experiment concerns Helix pomatia. The experiment can be described thus: Inhibition of Helix pomatia beta-mannosidase at 2 mM after 10 to 30 mins by spectrophotometric analysis. In a few lines:
as §1

The target in experiment [2] is T1, Lysosomal acid glucosylceramidase (Homo sapiens) (UniProt P04062).
T1 sequence (whole entry): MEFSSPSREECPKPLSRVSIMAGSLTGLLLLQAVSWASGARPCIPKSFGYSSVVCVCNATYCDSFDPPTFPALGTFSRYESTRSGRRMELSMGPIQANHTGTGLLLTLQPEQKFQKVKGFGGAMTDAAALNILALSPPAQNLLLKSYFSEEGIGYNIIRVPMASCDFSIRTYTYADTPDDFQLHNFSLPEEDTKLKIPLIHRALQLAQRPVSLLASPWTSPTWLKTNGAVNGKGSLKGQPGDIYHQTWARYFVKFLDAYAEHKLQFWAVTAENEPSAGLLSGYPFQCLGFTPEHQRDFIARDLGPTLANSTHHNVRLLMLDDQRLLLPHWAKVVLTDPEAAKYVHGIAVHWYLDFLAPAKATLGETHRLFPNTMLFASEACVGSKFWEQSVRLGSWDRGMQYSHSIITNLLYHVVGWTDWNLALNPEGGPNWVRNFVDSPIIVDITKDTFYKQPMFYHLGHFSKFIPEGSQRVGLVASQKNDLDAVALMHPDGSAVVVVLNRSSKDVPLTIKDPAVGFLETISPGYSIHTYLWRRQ
In words: Inhibition of human beta-glucocerebrosidase at 100 uM relative to control. The following applies: values are per cent of control.

Experiment [3] relates to Saccharomyces cerevisiae. In words: Inhibition of yeast isomaltase at 2 mM after 10 to 30 mins by spectrophotometric analysis. In short, it runs like this: as §1
A short description of experiment [4]: Competitive inhibition of bovine beta-glucosidase isolated from liver after 10 to 30 mins by Lineweaver-Burk plot analysis. Also on record: species or system Bos taurus. In short, it runs like this:
as §1

In experiment [5] the target is Alpha-galactosidase (Coffea arabica) (UniProt Q42656). In words: Inhibition of green coffee alpha galactosidase at 2 mM after 10 to 30 mins by spectrophotometric analysis. In short, it runs like this: as §1
Chain of Alpha-galactosidase (Coffea arabica) (Q42656 16-378 limits assumed): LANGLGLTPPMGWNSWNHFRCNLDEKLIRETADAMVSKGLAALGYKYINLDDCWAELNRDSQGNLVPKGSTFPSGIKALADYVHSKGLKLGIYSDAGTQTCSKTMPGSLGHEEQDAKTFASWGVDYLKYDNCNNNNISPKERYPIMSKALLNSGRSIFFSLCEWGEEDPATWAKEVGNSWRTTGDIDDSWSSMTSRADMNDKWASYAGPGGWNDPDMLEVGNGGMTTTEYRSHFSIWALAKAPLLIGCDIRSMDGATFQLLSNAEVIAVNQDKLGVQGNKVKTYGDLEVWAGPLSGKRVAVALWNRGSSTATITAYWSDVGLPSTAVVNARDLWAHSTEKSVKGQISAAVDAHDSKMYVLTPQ
In experiment [6] the target is T2, Uncharacterized protein (Sus scrofa) (UniProt I3LIR5).
T2 sequence (whole entry): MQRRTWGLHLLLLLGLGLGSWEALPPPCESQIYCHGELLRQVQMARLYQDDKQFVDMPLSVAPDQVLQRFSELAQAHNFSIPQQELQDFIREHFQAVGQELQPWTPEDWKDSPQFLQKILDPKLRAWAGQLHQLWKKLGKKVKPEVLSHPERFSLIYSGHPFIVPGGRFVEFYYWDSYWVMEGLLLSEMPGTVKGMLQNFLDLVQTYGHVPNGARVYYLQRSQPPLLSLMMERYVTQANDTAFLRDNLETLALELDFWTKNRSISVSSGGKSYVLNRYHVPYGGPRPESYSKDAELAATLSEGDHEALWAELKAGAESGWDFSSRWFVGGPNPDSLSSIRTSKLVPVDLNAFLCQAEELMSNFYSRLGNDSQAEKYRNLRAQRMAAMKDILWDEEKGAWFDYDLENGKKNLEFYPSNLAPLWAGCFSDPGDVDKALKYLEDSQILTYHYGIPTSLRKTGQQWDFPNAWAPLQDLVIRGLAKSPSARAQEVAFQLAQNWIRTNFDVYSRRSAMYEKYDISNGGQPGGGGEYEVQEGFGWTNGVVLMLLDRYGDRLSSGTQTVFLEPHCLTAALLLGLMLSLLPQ
The experiment can be described thus: Inhibition of pig trehalase isolated from kidney using alpha,alpha'-trehalose as substrate at 2 mM after 10 to 30 mins by spectrophotometric analysis. In a few lines:
as §1

A further experiment deals with Penicillium decumbens. The experiment can be described thus: Inhibition of Penicillium decumbens naringinase at 2 mM after 10 to 30 mins by spectrophotometric analysis. In a few lines:
as §1

Experiment [7] has as its system Saccharomyces cerevisiae. In words: Inhibition of yeast alpha-glucosidase using at 2 mM after 10 to 30 mins by spectrophotometric analysis. In a few lines:
as §1

The structures appear in SMILES notation. Activity calls are given as the source filed them. The rule behind the calls is not given here.

Chain of Beta-galactosidase (Escherichia coli) (Q8VNN2 whole entry, looked up): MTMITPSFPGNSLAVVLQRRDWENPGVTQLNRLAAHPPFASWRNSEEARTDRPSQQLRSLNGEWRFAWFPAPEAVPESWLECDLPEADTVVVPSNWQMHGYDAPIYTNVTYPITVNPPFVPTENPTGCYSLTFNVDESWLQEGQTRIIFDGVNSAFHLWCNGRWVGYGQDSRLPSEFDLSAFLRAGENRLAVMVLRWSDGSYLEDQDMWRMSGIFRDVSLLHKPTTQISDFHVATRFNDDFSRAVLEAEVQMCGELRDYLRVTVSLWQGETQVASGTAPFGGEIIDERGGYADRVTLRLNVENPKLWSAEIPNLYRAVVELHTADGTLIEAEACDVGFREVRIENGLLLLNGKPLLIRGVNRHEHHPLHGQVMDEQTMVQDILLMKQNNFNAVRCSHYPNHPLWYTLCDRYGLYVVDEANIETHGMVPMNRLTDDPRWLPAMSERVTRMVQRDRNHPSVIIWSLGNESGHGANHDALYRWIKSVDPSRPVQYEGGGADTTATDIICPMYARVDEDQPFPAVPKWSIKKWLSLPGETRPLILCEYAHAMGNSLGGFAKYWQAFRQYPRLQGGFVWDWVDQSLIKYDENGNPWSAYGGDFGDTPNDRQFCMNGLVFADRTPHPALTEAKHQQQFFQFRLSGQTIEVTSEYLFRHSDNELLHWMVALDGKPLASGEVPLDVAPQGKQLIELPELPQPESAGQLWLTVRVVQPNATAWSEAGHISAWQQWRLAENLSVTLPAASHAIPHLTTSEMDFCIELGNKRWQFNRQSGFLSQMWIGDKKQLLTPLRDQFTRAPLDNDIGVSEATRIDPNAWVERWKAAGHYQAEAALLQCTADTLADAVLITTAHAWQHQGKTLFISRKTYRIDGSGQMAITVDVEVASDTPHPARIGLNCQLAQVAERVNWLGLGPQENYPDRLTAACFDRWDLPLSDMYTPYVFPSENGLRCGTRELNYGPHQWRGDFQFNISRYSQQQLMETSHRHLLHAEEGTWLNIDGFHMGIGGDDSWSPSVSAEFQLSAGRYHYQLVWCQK

`OC[C@H]1O[C@@H]2N=C(SCc3ccccc3)O[C@@H]2[C@@H](O)[C@@H]1O`: the inhibition entry (with Aspergillus niger; in the experiment on Prunus dulcis; in experiment [1]; in the experiment with Canavalia ensiformis; in the experiment with Helix pomatia; in the experiment on Saccharomyces cerevisiae [3]) was “inactive” in each case. For the same compound, the inhibition result (in experiment [5]; in [6]; in the experiment with Penicillium decumbens; with Saccharomyces cerevisiae [7]) was “inactive” in each case. In addition, the residual activity in experiment [2] was determined as 88%. In [4], this compound registered an inhibition constant (Ki) of 210 µM.
As for `CCCCCCCCSC1=N[C@H]2O[C@H](CO)[C@@H](O)[C@H](O)[C@H]2O1`, the inhibition result (in the experiment on Aspergillus niger; in the experiment with Prunus dulcis; in [1]; with Canavalia ensiformis; with Helix pomatia; in the experiment on Saccharomyces cerevisiae [3]) was “inactive” each time. The inhibition entry (in experiment [5]; in experiment [6]; in the experiment with Penicillium decumbens; with Saccharomyces cerevisiae [7]) was “inactive” throughout. The compound also had a residual activity in experiment [2] of 91%. Moreover, the Ki in experiment [4] came to 280 µM.
As for `CCCCCCCCCCCCSC1=N[C@H]2O[C@H](CO)[C@@H](O)[C@H](O)[C@H]2O1`, the inhibition result (with Aspergillus niger; in the experiment on Prunus dulcis; in [1]; in the experiment with Canavalia ensiformis; in the experiment with Helix pomatia; with Saccharomyces cerevisiae [3]) was “inactive” in each case. Moreover, the inhibition entry (in experiment [5]; in experiment [6]; with Penicillium decumbens; with Saccharomyces cerevisiae [7]) was “inactive” in each case. The compound further had a residual activity in experiment [2] of 87%. Further, the affinity in [4] corresponds to a Ki of 73 µM.
For `O=C(NCCCCCCSC1=N[C@H]2O[C@H](CO)[C@@H](O)[C@H](O)[C@H]2O1)C12CC3CC(CC(C3)C1)C2`, the inhibition result (in the experiment on Aspergillus niger; in the experiment on Prunus dulcis; in experiment [1]; in the experiment on Canavalia ensiformis; in the experiment on Helix pomatia; in the experiment with Saccharomyces cerevisiae [3]) was “inactive” each time. Also, the inhibition entry (in experiment [5]; in experiment [6]; in the experiment on Penicillium decumbens; in the experiment with Saccharomyces cerevisiae [7]) was “inactive” throughout. In addition, the residual activity in experiment [2] turned out to be 91%. The affinity in experiment [4], expressed as Ki, was 230 µM.
On to `CCCCCCCCCCCCCCCCSC1=N[C@H]2O[C@H](CO)[C@@H](O)[C@H](O)[C@H]2O1`, for which the inhibition entry (in the experiment on Aspergillus niger; in the experiment with Prunus dulcis; in experiment [1]; with Canavalia ensiformis; in the experiment on Helix pomatia; in the experiment on Saccharomyces cerevisiae [3]) was “inactive” each time. Further, the inhibition entry (in experiment [5]; in experiment [6]; with Penicillium decumbens; in the experiment with Saccharomyces cerevisiae [7]) was “inactive” each time. The residual activity in [2] was 86%. Affinity in experiment [4] was put at a Ki of 52 µM.
Consider `C=CCSC1=N[C@H]2O[C@H](CO)[C@@H](O)[C@H](O)[C@H]2O1`, for which the inhibition result (in the experiment with Aspergillus niger; with Prunus dulcis; in [1]; in the experiment with Canavalia ensiformis; in the experiment on Helix pomatia; in the experiment on Saccharomyces cerevisiae [3]) was “inactive” throughout. In addition, the inhibition result (in [5]; in experiment [6]; in the experiment on Penicillium decumbens; in the experiment with Saccharomyces cerevisiae [7]) was “inactive” throughout. Besides, the residual activity in [2] came to 97%. In experiment [4], the affinity corresponds to a Ki of 220 µM.
In the case of `CCCCSC1=N[C@H]2O[C@H](CO)[C@@H](O)[C@H](O)[C@H]2O1`, the inhibition entry (in the experiment with Aspergillus niger; in the experiment with Prunus dulcis; in [1]; with Canavalia ensiformis; with Helix pomatia; in the experiment with Saccharomyces cerevisiae [3]) was “inactive” throughout. In addition, the inhibition result (in experiment [5]; in experiment [6]; in the experiment with Penicillium decumbens; in the experiment with Saccharomyces cerevisiae [7]) was “inactive” each time. In experiment [2], this compound had a residual activity of 92%. The inhibition constant Ki in [4] amounted to 580 µM.
In the case of `CCCCCCCSC1=N[C@H]2O[C@H](CO)[C@@H](O)[C@H](O)[C@H]2O1`, the inhibition entry (in the experiment on Aspergillus niger; in the experiment on Prunus dulcis; in experiment [1]; with Canavalia ensiformis; in the experiment on Helix pomatia; in the experiment on Saccharomyces cerevisiae [3]) was “inactive” each time. The inhibition entry (in [5]; in [6]; with Penicillium decumbens; in the experiment with Saccharomyces cerevisiae [7]) was “inactive” in each case. The residual activity in [2] was 91%. Further, in experiment [4], the inhibitory constant (Ki) turned out to be 310 µM.
